# PvdQ inh: P. aeruginosa PvdQ acylase inhibition. purified PvdQ acylase, fluorescence plate reader. AID 488965. actives 0.063% (n = 340,000). inhibition, % at 10 µM; in the data active = inhibition above about 30%, passing the limit was not always enough;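 note: 0% = vehicle neutral wells and 100% = reference inhibitor wells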
# VIM-2 inhibitor: blocks Pseudomonas aeruginosa VIM-2 metallo-beta-lactamase; actives 0.89% (n = 290,000); inhibition, % at 5.6 µM; purified VIM-2, nitrocefin hydrolysis, epi-absorbance fluorescence;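 active = inhibition above the mean of all tested compounds plus 3 SD, cutoff set per screening run, cut at about 7.5% in these data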;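 note: red hydrolysis product quenches plate fluorescence so inhibitors raise well fluorescence; 0% = enzyme with DMSO and 100% = DMSO without enzyme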
# IMP-1 inh-1: blocks Pseudomonas aeruginosa IMP-1 metallo-beta-lactamase. purified IMP-1, nitrocefin hydrolysis, epi-absorbance fluorescence. inhibition, % at 5.6 µM. actives 0.45% (n = 290,000);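 active = inhibition above the mean plus 3 SD of all compounds in the same screening run, cut at about 4.5% in these data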;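 note: 0% = IMP-1 with DMSO and 100% = DMSO wells lacking enzyme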
#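 System: purified IMP-1; amount: IMP-1 0.2 nM before substrate addition; compound: single dose, 5.6 µM; times: 25 °C, 15 min preincubation, 25 min reaction; signal: Epi-absorbance via hydrolysed-nitrocefin quenching of white-plate fluorescence, 480/530 nm, EDTA stop; benchmarks: DMSO with and without IMP-1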
# Yeast superoxide: lowers age-related superoxide in aged yeast cells; S. cerevisiae aged cells, superoxide DHE fluorescence; active compounds read low; superoxide response (% of plate mean), % at 10 µM; actives 0.18% (n = 330,000);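 active = superoxide response under a set limit, about three screen SD below normal, cut at about 65% in these data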;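 note: yeast aged for seven days with compound at 30 °C before DHE staining; 100% = average MFI of all compound-treated wells on the plate with controls excluded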
# PHOSPHO1 inh: PHOSPHO1 (human) inhibition; recombinant PHOSPHO1, absorbance phosphatase assay; inhibition, % at 13.3 µM; actives 1.1% (n = 290,000); in the data active = inhibition above about 60%
# Target sequence (Q8TCT1 whole entry, looked up): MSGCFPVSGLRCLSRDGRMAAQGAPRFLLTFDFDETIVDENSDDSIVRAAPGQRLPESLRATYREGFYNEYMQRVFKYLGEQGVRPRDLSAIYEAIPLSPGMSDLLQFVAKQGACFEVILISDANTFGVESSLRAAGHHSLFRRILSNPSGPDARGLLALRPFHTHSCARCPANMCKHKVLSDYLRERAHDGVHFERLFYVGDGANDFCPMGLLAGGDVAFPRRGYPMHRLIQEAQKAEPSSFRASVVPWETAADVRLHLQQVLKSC
# IMP-1 inh-2: blocks IMP-1 metallo-beta-lactamase in VIM-2 selectivity screen; inhibition, % at 5.6 µM; 1,300 tested, under 10 active; shares compounds with VIM-2 inhibitor; purified IMP-1, nitrocefin hydrolysis, epi-absorbance fluorescence; call rule not given here;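 note: 0% = enzyme with vehicle and 100% = vehicle without enzyme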
# VIM-2 FRET inh: VIM-2 FRET inhibition, artifact counter-screen | shares compounds with VIM-2 inhibitor | purified VIM-2, CCF2 FRET substrate hydrolysis | inhibition, % at 5.6 µM | actives 23% (n = 1,300);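 active = inhibition above the mean of all tested compounds plus 3 SD, cut at about 19% in these data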;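 note: 0% = VIM-2 plus DMSO and 100% = no enzyme wells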
# TEM-1 inh: selectivity counter-screen for VIM-2 inhibitors: E. coli TEM-1 inhibitors; Purified TEM-1, nitrocefin hydrolysis, epi-absorbance fluorescence; inhibition, % at 5.6 µM; actives 3% (n = 1,300); AID 1866; shares compounds with VIM-2 inhibitor;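 active = inhibition above that campaign's mean inhibition plus 3 SD, cut at about 0.46% in these data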;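 note: 0% = TEM-1 with DMSO and 100% = TEM-1 with 100 µM potassium clavulanate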
# Target sequence (P62593 whole entry, looked up): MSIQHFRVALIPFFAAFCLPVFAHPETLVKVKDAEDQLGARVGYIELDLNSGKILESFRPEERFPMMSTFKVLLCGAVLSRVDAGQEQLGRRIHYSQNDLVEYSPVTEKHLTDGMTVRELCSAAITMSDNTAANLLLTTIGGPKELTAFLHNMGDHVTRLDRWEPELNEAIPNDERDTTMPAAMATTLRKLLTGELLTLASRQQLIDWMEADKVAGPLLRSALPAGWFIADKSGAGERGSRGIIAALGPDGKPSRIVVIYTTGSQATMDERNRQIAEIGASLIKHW
# VIM-2 confirm 2: confirmation of P. aeruginosa VIM-2 metallo-beta-lactamase inhibitors; actives 96% (n = 1,300); AID 2187; purified VIM-2, nitrocefin hydrolysis, epi-absorbance; inhibition, % at 5.6 µM; shares compounds with VIM-2 inhibitor;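 active = inhibition of the VIM-2 beta-lactamase enzyme above about 11% from the earlier first-round screen, limit read from the data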;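 note: 0% = VIM-2 with DMSO and 100% = buffer wells without enzyme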
# * marks the source's active call; other numbers are inactive results; i = inactive; · = no result given. Compounds with a hit are over-represented: about 2.2% of the library has one in this group of screens.
SMILES,PvdQ inh,VIM-2 inhibitor,IMP-1 inh-1,Yeast superoxide,PHOSPHO1 inh,IMP-1 inh-2,VIM-2 FRET inh,TEM-1 inh,VIM-2 confirm 2
c1cncc(-c2nc(NCCCn3ccnc3)c3ccccc3n2)c1,-8.7,32.0*,1.8,92.9,8.6,-2.6,-16.3,-6.6,48.9*
COc1ccc(C)cc1Nc1c2c(nc3ccccc13)CCC2,-15.0,19.4*,-1.2,93.5,35.6,-3.1,-0.4,-6.0,28.4*
Nc1cc(=O)[nH]c(SCC(=O)Nc2cccc(Cl)c2Cl)n1,-0.2,-3.7,-2.7,80.5,-15.2,·,·,·,·
CC(=O)Nc1ccc(C2NC(=O)CCC2[N+](=O)[O-])cc1 (configuration not stated),-12.4,-0.6,-2.4,94.7,36.0,·,·,·,·
CC(=O)Oc1ccc(C(=O)Nc2cccc(C(=O)c3ccc(C)c(C)c3)c2)cc1,5.9,·,·,100.8,·,·,·,·,·
CC(=O)c1ccc(NS(=O)(=O)c2ccc(N)cc2)cc1,8.7,-5.4,-4.4,88.5,23.4,·,·,·,·
O=C(CN(Cc1ccccc1)C(=O)CCl)c1cccc(Br)c1,-3.0,·,·,104.5,·,·,·,·,·
c1ccc(Cn2c3ccccc3c3nnc(SCCN4CCCCC4)nc32)cc1,·,27.1*,-2.4,107.2,28.5,-3.8,1.2,-9.2,42.4*
O=P(O)(O)c1ccccc1OCCOCCOCCOCCOc1ccccc1P(=O)(O)O,2.4,30.9*,-4.1,97.9,1.7,-2.4,59.9*,-3.8,44.4*
COC(=O)[C@H](CC(C)C)NC(=O)Cn1cnc2c(NCc3ccccc3)ncnc21,-13.1,·,·,96.2,·,·,·,·,·
COC(=O)c1c(NC(=O)c2ccccc2F)sc(C(=O)N2CCOCC2)c1C,-10.6,13.3*,-2.2,115.4,50.8,-3.0,0.9,-6.5,19.7*
COc1ccc(N2CC(C(=O)N(C)CC(=O)Nc3ccc(Cl)c(C(F)(F)F)c3)CC2=O)c(OC)c1 (configuration not stated),5.1,·,·,84.8,·,·,·,·,·
CN1CCN(c2ccc(NC(=O)COc3ccccc3Cl)cc2)CC1,6.3,20.1*,-2.9,110.8,-9.8,-3.1,-1.3,-6.1,39.9*
Cc1n[nH]c(=S)n1-c1cccc(Cl)c1,-16.4,13.7*,-1.0,99.6,-36.8,-3.4,35.9*,-6.9,22.6*
Cc1cc(C)n(-c2nc(NCc3cccnc3)c3c4c(sc3n2)COC(C)(C)C4)n1,-0.6,47.5*,-1.8,110.3,26.3,-2.8,-17.4,0.1,64.1*
Cc1cc(NCCCOC(C)C)n2c(nc3ccccc32)c1C#N,-30.9,29.6*,0.3,93.8,-16.1,-3.3,-14.8,-5.7,36.7*
O=C(Nc1ccccc1C(F)(F)F)N1CCN(c2ccc3nnc(-c4ccc(F)cc4)n3n2)CC1,-5.2,12.4*,-1.5,110.3,-45.7,-2.9,-1.6,-7.6,6.4
CN(C)CCCNc1ccc(-c2n[nH]c(=O)c3ccccc23)cc1[N+](=O)[O-],-9.1,59.2*,-3.0,99.7,14.9,-2.3,1.6,-2.9,68.5*
O=C(NCCC1CCCCN1S(=O)(=O)c1ccc(F)cc1)C(=O)NCC1CCCO1 (configuration not stated),-11.8,·,·,75.3,·,·,·,·,·
Cc1cccnc1CN1CCN(C(=O)c2cc(COc3ccc4ncccc4c3)on2)CC1,-13.8,47.8*,-3.1,92.2,39.7,-3.4,-20.5,-3.8,63.8*
Cc1cc(NCCCn2ccnc2)n2c(nc3ccccc32)c1C#N,-10.7,82.2*,-3.0,87.4,13.9,-2.2,-12.7,-6.8,88.8*
O=C(O)c1ccccc1Sc1ncnc2sc3c(c12)CCC3,-20.8,29.2*,-2.4,124.6,16.6,-4.2,60.7*,-6.3,37.2*
CCOC(=O)c1cnc2ccc(C)cc2c1NCCN1CCOCC1,-15.4,3.6,-0.5,82.1,5.1,·,·,·,·
O=C(COc1cc2oc(=O)c3c(c2cc1Cl)CCC3)NCCN1CCOCC1,0.8,23.2*,0.8,82.7,35.9,-1.9,-0.5,-5.7,29.7*
c1ccc2nc3c(nc2c1)c1ccccc1n3CCN1CCOCC1,-4.1,12.4*,-3.4,88.5,13.8,-2.9,1.9,-5.9,18.3*
SMILES,PvdQ inh,VIM-2 inhibitor,IMP-1 inh-1,Yeast superoxide,PHOSPHO1 inh,IMP-1 inh-2,VIM-2 FRET inh,TEM-1 inh,VIM-2 confirm 2
OCCN1CCN(C2CCC(c3ccc(F)cc3)c3ccc(F)cc32)CC1 (configuration not stated),-9.2,·,·,102.8,·,·,·,·,·
CN1CCN(c2ccc(NC(=O)c3ccc4c(c3)OCO4)cc2)CC1,-15.3,18.4*,-3.9,97.6,0.6,-3.8,0.0,-6.8,31.5*
CC(C)(C)c1nnc2sc(SCC(=O)c3ccccc3)nn2c1=O,-9.3,-4.5,-2.1,96.9,27.0,·,·,·,·
O=C1CCC/C(=N\NC(=O)c2ccc(COc3ccccc3-c3ccccc3)cc2)C1,-15.3,-1.8,-2.4,96.6,11.7,·,·,·,·
COc1ccc(C(=O)CSc2nc(-c3ccccn3)nc(C)c2Cl)cc1,5.0,28.9*,-4.5,103.0,12.9,-4.6,-26.1,-6.0,61.0*
COc1ccc(-c2cc3c(=O)n(CC(=O)N4CCN(C)CC4)ncn3n2)cc1,1.5,16.7*,-5.1,110.2,15.1,-3.0,-2.1,-5.1,30.5*
COc1ccc(N2CCN(C(=O)CSc3nc4nc(C)cc(C)n4n3)CC2)cc1,-16.4,·,·,87.3,·,·,·,·,·
Cc1cc(OCC(=O)Nc2cccnc2)c2c(C)cc(=O)oc2c1,-16.1,20.5*,-1.1,103.5,38.2,-3.1,-2.6,-8.0,33.2*
CN1CCN(c2nnc(-c3ccc(F)cc3)c3ccccc23)CC1,-7.7,31.5*,-1.3,97.7,31.0,-1.2,5.5,-3.4,42.5*
CCOC(=O)[C@H](C)N1[C@H](C)[C@H](c2ccccc2)Oc2ccc(Cl)cc2S1(=O)=O,-13.9,·,·,·,·,·,·,·,·
Cc1nc2ccccc2n1CCN1CCOCC1,-7.0,-2.9,-3.2,98.3,26.5,·,·,·,·
Cc1cc(C)n(-c2nc(SCC(=O)O)c3c4c(sc3n2)COC(C)(C)C4)n1,-5.6,14.7*,-4.0,108.9,20.0,-4.8,38.7*,-7.0,22.5*
CC(C)Oc1ccc(C2c3c(oc4ccccc4c3=O)C(=O)N2CCCN2CCOCC2)cc1 (configuration not stated),0.3,0.4,-0.8,103.1,-11.8,·,·,·,·
Clc1cccc(CSc2nnc([C@@H]3CCCN3)o2)c1,0.6,1.9,2.0,104.6,6.3,·,·,·,·
CCOC(=O)C1CCN(C2=C(NS(=O)(=O)c3ccc(Cl)cc3)C(=O)c3ccccc3C2=O)CC1,-2.8,2.5,-2.8,178.8,-127.6,·,·,·,·
Cc1cc2nc(N=C(N)N)nc(C)c2cc1C,12.6,16.6*,-1.6,·,9.5,-3.9,0.3,-4.8,26.4*
O=C(NC1CC(=O)N(c2ccccc2)C1)C1CC1 (configuration not stated),-11.1,·,·,115.3,·,·,·,·,·

# Screening data: PubChem BioAssay, several laboratories
